# Compound activity as filed in PubChem BioAssay.
# XiGFP reactiv – X-chromosome reactivation activator; activation, % at 7.58 µM; hit rate 0.055% among 360,000; XiGFP mouse fibroblasts, % GFP-positive cells imaging, 3 d; cells co-treated with 5-aza-dC sensitizer; scaled so ellipticine positive control = 100%; AID 743238;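 active = mean normalized replicate activation at least 10% and every replicate at or above 10%; inconclusive = only one of the two criteria met; inactive = mean below 10% and not all replicates reach 10%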;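 note: 0% = median of on-plate neutral control wells and 100% = ellipticine 6 µM median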
#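 assay system = SV40-immortalized XiGFP fibroblast cells, line 68-5-11 | buffer or medium = DMEM plus 5-aza-dC sensitizer | doses = single-point pinned compound dosing | times = 3-day compound exposure, then 15 min fixation at room temperature | benchmarks = positive control ellipticine, 6 µM final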
# NSD2 HMT inh – inhibitors of human histone methyltransferase NSD2 | O96028 | NSD2 peptide methylation, AlphaScreen, 120 min | inhibition, % at 12.5 µM | hit rate 0.54% among 310,000 | AID 743445; in the data active = inhibition above about 50%
# Wnt act – activators of Wnt/beta-catenin signaling; activation, % at 9.35 µM; hit rate 1.2% among 300,000; Wnt/beta-catenin reporter cell assay, activator, plate reader; in the data active = activation above about 30%, passing the limit was not always enough; inconclusive = no clear call, values can overlap the other calls;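 note: 0% = neutral control wells and 100% = positive control wells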
# esBAF inh – blocks esBAF chromatin remodeling in mouse ES cells. Bmi1-luciferase knock-in reporter, 24 h; 100% = twice the neutral-well signal. reporter increase, % at 12.5 µM. hit rate 2% among 350,000. AID 602393; in the data active = activation above about 40%; inconclusive = no clear call, values can overlap the other calls;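 note: 0% = median of the plate's neutral control wells and 100% = double that signal; a rise in the Bmi1 reporter signal indicates esBAF inhibition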
# Casp6 inh – caspase-6 (human) enzyme inhibition; purified caspase-6, Z-VEID-R110 cleavage fluorescence; AID 686996; P55212; inhibition, % at 12.5 µM; hit rate 0.53% among 350,000;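 active = mean inhibition across replicates at least about 35%, with every replicate also reaching that limit, limit read from the data; inconclusive = only one of the two criteria met; inactive = neither criterion met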;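 note: 0% = median of neutral control wells and 100% = no fluorescence left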
# Target sequence (P55212 24-179 limits assumed): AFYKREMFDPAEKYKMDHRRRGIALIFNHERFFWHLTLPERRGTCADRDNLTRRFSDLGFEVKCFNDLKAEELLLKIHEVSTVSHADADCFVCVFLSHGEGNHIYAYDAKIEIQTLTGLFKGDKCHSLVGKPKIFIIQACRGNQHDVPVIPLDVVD
# Target sequence (P55212 194-293 limits assumed): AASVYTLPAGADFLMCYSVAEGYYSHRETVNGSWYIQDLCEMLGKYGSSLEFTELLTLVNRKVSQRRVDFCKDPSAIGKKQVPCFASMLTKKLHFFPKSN
# MITF TRPM1 HTS – MITF TRPM1 promoter activation in melanoma cells; activation, % at 12.5 µM; hit rate 0.75% among 300,000; SK-MEL-5 TRPM1-promoter luciferase, 24 h; % of positive control, neutral wells = 0; AID 588334;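 active = mean activation of at least 80% with every replicate also reaching 80%; inconclusive = mean reaches 80% but some replicate falls short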;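 note: 0% = neutral control wells and 100% = parthenolide positive control wells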
# Starred values were filed as active, the others as inactive; ? = inconclusive; . = not tested or not shown. Shown are actives, neighbours in structure and some others; about 3% of the full set was active somewhere.
SMILES,XiGFP reactiv,NSD2 HMT inh,Wnt act,esBAF inh,Casp6 inh,MITF TRPM1 HTS
NC(=O)c1ccccc1NC(=O)COc1ccc2c(c1)OCO2,0,-1,25,48*,-1,132*
CO[C@H]1CN(C)C(=O)c2ccc(NS(=O)(=O)c3ccccc3F)cc2OC[C@H](C)NC[C@H]1C,0,.,.,3,.,.
O=C(C[C@@H]1C=C[C@@H](NC(=O)Nc2cc(F)ccc2F)[C@H](CO)O1)NCc1ccncn1,0,.,.,-2,3,.
COc1ccc(NC(=O)Cn2c(=O)oc3cc(S(=O)(=O)N4CCCC4)ccc32)c(OC)c1,0,.,-2,-12,1,.
O=C(Nc1ccc(N2CCN(C(=O)c3cccs3)CC2)cc1)c1ccccc1F,0,-3,-3,-1,-2,4
Cc1c(N2C(=O)/C(=C\C3CC=CCC3)SC2=S)c(=O)n(-c2ccccc2)n1C (centres undefined),0,5,-2,44*,5,8
COc1cccc(-c2ccc3n(c2=O)C[C@@H]2[C@@H](CO)[C@H](C(=O)NC4CCCC4)[C@H]3N2C)c1,0,.,.,5,1,.
Cc1ccc(SCc2[nH]nc3c2C2(CCSCC2)C(C#N)=C(N)O3)cc1,.,1,.,-2,.,-1
Cc1cc(C)c2c(N)c(C(=O)Nc3nccs3)sc2n1,.,-6,39*,-76,.,.
CCOc1ccc(NC(=O)Cc2ccccc2)cc1,1,4,35*,66*,.,83*
CCCC#Cc1cnc2c(c1)C(=O)N([C@@H](C)CO)C[C@@H](C)[C@H](CN(C)C(=O)c1cnccn1)O2,0,.,.,6,7,.
Cc1cc(OCc2cc(C(=O)N(C)CCCN3CCOCC3)no2)cc(C)c1Cl,0,1,-9,16,-8,19
COc1ccc2nc(C)cc(NCCN3CCOCC3)c2c1,0,0,-2,0,-7,18
CCCCNC(=O)C1(C)CCCCN1C(=O)c1cccs1 (centres undefined),0,-2,39*,1,0,.
O=C(O)c1ccc2c3n(nc2c1)-c1ccc(Cl)cc1CO3,0,.,36*,.,1,.
C[C@@H]1CN([C@H](C)CO)C(=O)c2cc(NC(=O)NC3CCCCC3)ccc2O[C@@H](C)CCCCO[C@H]1CN(C)C(=O)NC1CCCCC1,0,.,.,4,-1,.
Cc1occc1C(=O)N/N=C/C(Br)=C\c1ccccc1,?,0,58*,.,1,.
COCC(=O)N(C)C[C@H]1Oc2cc(-c3cccnc3)ccc2S(=O)(=O)N([C@H](C)CO)C[C@H]1C,-1,.,.,-3,-1,.
O=S(=O)(Nc1cccc(-c2ccc(N3CCCCCC3)nn2)c1)c1ccccc1F,0,-2,26,.,-2,72
O=c1oc2ccccc2cc1-c1nnc(NCc2ccco2)s1,.,0,72*,3,.,.
CCCCn1cnc2c(oc3ccccc32)c1=O,0,-2,9,?,-1,99*
COc1cccc(NC(=O)C[C@@H]2CC[C@@H]3[C@H](COc4ccc(NC(C)=O)cc4C(=O)N3C)O2)c1,0,.,.,3,-2,.
Cc1ccc2oc(C(=O)N(C)Cc3ccon3)c(C)c2c1,1,12,44*,52*,0,112*
NC(=O)c1ccccc1NC(=S)NC(=O)CCc1ccccc1,0,-1,.,2,.,-24
CN1C(=O)c2cc(NC(=O)Nc3cccc(Cl)c3)ccc2OC[C@H]2O[C@@H](CC(=O)O)CC[C@@H]21,0,.,.,3,24,.
SMILES,XiGFP reactiv,NSD2 HMT inh,Wnt act,esBAF inh,Casp6 inh,MITF TRPM1 HTS
CCOC(=O)c1c(C)oc2c1c(C=NC1CCS(=O)(=O)C1)c(O)c1ccccc12 (centres undefined),0,88*,-1,-1,.,-7
N#CCC(=O)N/N=C\c1ccccc1OC/C=C/c1ccccc1,0,-2,12,64*,3,22
CN1CCCC1CCNc1ccc2sc3ccccc3c(=O)c2c1 (centres undefined),9,.,10,-2,-4,108*
COCC(=O)N(C)C[C@H]1Oc2cc(C#CC3CCCC3)ccc2S(=O)(=O)N([C@@H](C)CO)C[C@@H]1C,-1,.,.,.,.,.
O=[N+]([O-])c1ccc(O)c(C=Nc2ccc3c(c2)OCO3)c1,0,.,34*,41*,-6,7
CCN1CCN(C(=O)c2ccc(-c3nc4ccccc4s3)s2)CC1,0,11,49*,36,0,31
O=C(Nc1cccc([N+](=O)[O-])c1)NC1CCCCCCC1,0,0,24,78*,-1,91*
Nn1c(Nc2ccccc2)nc2ccccc21,.,-1,.,65*,.,64
CO[C@H]1CN(C)C(=O)c2ccc(NS(=O)(=O)c3cccc(Cl)c3)cc2OC[C@@H](C)NC[C@H]1C,0,.,.,1,41*,.
CN1/C(=C\C(=O)COC(=O)c2ccc(O)cc2)C(C)(C)c2ccccc21,0,3,-9,-5,-2,-15
Cc1ccc2nc(SCC(=O)c3ccc(O)cc3O)[nH]c2c1,0,-2,41*,62*,1,54
NC(=O)c1ccc(N=Cc2c(O)ccc3ccccc23)cc1,0,6,3,.,-3,.
Cc1ccc(NC(=S)NCc2ccc3c(c2)OCO3)cc1C,0,3,.,.,1,-14
CCOC(=O)C(c1nc2ccccc2[nH]1)n1c(-c2ccccn2)nc2ccccc21 (centres undefined),0,.,1,49*,0,.
NNc1ccc([N+](=O)[O-])c2[nH][nH]c(=O)c12,1,.,4,.,94*,.
CC(=O)Nc1ccc2c(c1)C(=O)N(C)[C@@H]1CC[C@H](CC(=O)N3CCc4ccccc4C3)O[C@@H]1CO2,0,.,.,1,.,.
CC1(C)CC(=O)c2c(O)cc(OCc3ccc([N+](=O)[O-])cc3)cc2O1,.,0,.,47*,.,78
C/C(N)=C(/C#N)C(=O)CSc1nnc(Nc2cccc(C)c2)s1,0,3,-5,60*,5,73
O=C(C[C@H]1C=C[C@H](NC(=O)c2ccncc2)[C@@H](CO)O1)Nc1ccccc1,0,.,.,.,0,.
CCOc1ccccc1NC(=O)CSc1n[nH]c(N)n1,0,-3,1,-5,57*,10
O=C(NC(=S)Nc1cccc(NC(=S)NC(=O)c2ccccc2)c1)c1ccccc1,0,0,-3,66*,-1,1
O=C(CN1CCCCC1)Nc1scc2c1c(=O)oc1ccccc12,0,.,38*,?,-4,.
COC(=O)CSC1=NS(=O)(=O)c2ccccc21,.,.,.,.,.,-54
COCC(=O)N1C[C@H](C)[C@@H](OC)CN(C)C(=O)c2ccc(NC(=O)NC(C)C)cc2OC[C@@H]1C,-1,.,.,.,-4,.
COc1ccc(NC(=O)Nc2ccc3c(c2)C(=O)N([C@@H](C)CO)C[C@H](C)[C@H](CN(C)S(=O)(=O)c2cn(C)cn2)OCCCC[C@@H](C)O3)cc1,0,.,.,3,.,.
CC(C)NC(=O)C1C(c2ccc(C(F)(F)F)cc2)=Nc2ccccc2N1C(=O)c1ccccc1 (centres undefined),0,-2,45*,.,-10,.
N#C/C(=C/c1ccc(N2CCCCC2)o1)C(=O)Nc1ccc2ccccc2c1,109*,1,-4,.,-2,55
